In ChEMBL document CHEMBL1157786, “Investigation of the bioactive conformation of histamine H3 receptor antagonists by the cyclopropylic strain-based conformational restriction strategy” (J Med Chem, 2010) one finds inhibition, Ki and Activity data, which are given here for eight compounds.

Assay [1] concerns the target T1, Histamine H3 receptor (Homo sapiens, UniProt Q9Y5N1). As to the kind of experiment: Antagonist activity at human histamine H3 receptor expressed in human HEK293-EBNA cells assessed as inhibition of histamine-induced response at 100 uM by luciferase reporter gene assay. Format: functional, cell-based.
The target in assay [2] is T1, Histamine H3 receptor. As to the kind of experiment: Displacement of [3H]N-alpha-methyl-histamine from human histamine H3 receptor expressed in human HEK293-EBNA cells. In kind it is cell-based.
Assay [3] deals with T1, Histamine H3 receptor. Briefly: Agonist activity at human histamine H3 receptor expressed in human HEK293-EBNA cells by luciferase reporter gene assay. In kind it is functional, cell-based. An outline of the steps: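 Human H3 receptor expressed individually in 293-EBNA cells; compounds tested for agonism at 10^-5 M in a luciferase reporter gene assay.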

Active and inactive are the calls of the source. The calls are words filed in the database; no cut-off is given here.

T1 sequence (Q9Y5N1 whole entry): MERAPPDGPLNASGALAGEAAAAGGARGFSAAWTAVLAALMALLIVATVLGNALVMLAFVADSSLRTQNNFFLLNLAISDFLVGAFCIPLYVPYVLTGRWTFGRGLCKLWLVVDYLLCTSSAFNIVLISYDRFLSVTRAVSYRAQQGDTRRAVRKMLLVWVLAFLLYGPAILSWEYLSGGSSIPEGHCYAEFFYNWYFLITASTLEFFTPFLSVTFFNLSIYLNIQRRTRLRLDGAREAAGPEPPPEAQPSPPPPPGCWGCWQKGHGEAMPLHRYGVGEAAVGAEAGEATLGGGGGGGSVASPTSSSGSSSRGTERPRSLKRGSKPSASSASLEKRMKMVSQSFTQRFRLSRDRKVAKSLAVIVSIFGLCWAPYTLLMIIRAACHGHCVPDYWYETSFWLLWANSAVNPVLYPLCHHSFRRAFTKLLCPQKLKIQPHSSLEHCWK

Regarding `Clc1ccc(CNCC[C@H]2C[C@@H]2c2c[nH]cn2)cc1`, on Histamine H3 receptor [1], the inhibition is 100%. This compound registered a Ki on Histamine H3 receptor [2] of 3.6 nM.

As for `CC[C@@H](CNCc1ccc(Cl)cc1)[C@@H]1C[C@H]1c1c[nH]cn1`, on Histamine H3 receptor [1], the inhibition was determined as 95%. Moreover, the outcome at Histamine H3 receptor [3] was inactive. Also, affinity at Histamine H3 receptor [2] was put at a Ki of 19.8 nM.

Consider `CC[C@H](CNCc1ccc(Cl)cc1)[C@H]1C[C@@H]1c1c[nH]cn1`, for which the inhibition on Histamine H3 receptor [1] was 96%. Further, at Histamine H3 receptor [3], the result was inactive.

Consider `CC[C@H](CNCc1ccc(Cl)cc1)[C@@H]1C[C@H]1c1cnc[nH]1`, for which the Ki at Histamine H3 receptor [2] was 129 nM.

As for `Clc1ccc(CNCC[C@@H]2C[C@H]2c2c[nH]cn2)cc1`, the inhibition on Histamine H3 receptor [1] came out at 100%. This compound also yielded a Ki on Histamine H3 receptor [2] of 8.4 nM.

Take `CC[C@H](CNCc1ccc(Cl)cc1)[C@@H]1C[C@H]1c1c[nH]cn1`: the inhibition at Histamine H3 receptor [1] was found to be 73%. Also, at Histamine H3 receptor [3], the outcome was inactive.

`CC[C@H](CNCc1ccc(Cl)cc1)[C@H]1C[C@@H]1c1cnc[nH]1`: affinity on Histamine H3 receptor [2] was put at a Ki of 63 nM.

Turning to `CC[C@@H](CNCc1ccc(Cl)cc1)[C@H]1C[C@@H]1c1c[nH]cn1`, on Histamine H3 receptor [1], the inhibition was found to be 88%. In addition, the result at Histamine H3 receptor [3] was inactive. The same compound had a Ki on Histamine H3 receptor [2] of 6.7 nM.
